From PubChem BioAssay AID2656 (Broad Institute, 2010)
Activity calls are given as the source filed them.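 The calls were made as follows: active = mean inhibition of serotonin release over both replicates above 50%; inactive = mean inhibition at or below 50%.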

The compounds below were run on Human washed platelets, SFLLRN-induced 14C-serotonin release (assay: blockers of platelet serotonin release via PAR1 – cell-based, 14C-serotonin release, radioactive, mechanism study for platelet granule secretion inhibitor project, late-stage follow-up (AID 2656)). Conditions: at 10 µM; hits give high values.
Outline: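 Test system: washed platelets preloaded with 14C-serotonin. Amount: 2x10^8 platelets/mL. Times: compound pre-incubation 15 min, SFLLRN stimulation 15 min. Detection: beta scintillation counting of supernatant. Doses: 10 µM single dose.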

SMILES	inhibition
CCOc1ccc2nc(NCCO)[nH]c2c1	9.75% (inactive)
CC(=O)Oc1ccc(-c2nc(-c3cccnc3)no2)cc1	-5.2% (inactive)
COc1ccc(C(=O)Nc2ccc(N3CCOCC3)cc2)cc1OC	9.3% (inactive)
O=C(Oc1ccc(Cl)cc1)c1ccc(COC(=O)c2cnccn2)cc1	0.5% (inactive)
COC(=O)c1nn(-c2ccc3c(c2)CCN3C(C)=O)cc1O	12.8% (inactive)
COC(=O)c1ccccc1NC(=O)Nc1ccc2c(c1)OCO2	15.4% (inactive)
COc1cc2c(cc1OC)-c1cc(Nc3ccccc3C)nc(=O)n1CC2	94.8%
